Laboratory results published in ChEMBL document CHEMBL3875208, “2-Oxoamides based on dipeptides as selective calcium-independent phospholipase A2 inhibitors” (Bioorg Med Chem, 2017).

How the values were obtained:
[1] = target: T1, Cytosolic phospholipase A2 (Homo sapiens) (UniProt P47712); assay: Inhibition of human group-4 cPLA2 using Triton-X-100/PAPC/arachidonyl-1-14C PAPC/PIP2 substrate mixed micelles at 0.091 mole_fraction by modified dole assay relative to control
T1 sequence (whole entry): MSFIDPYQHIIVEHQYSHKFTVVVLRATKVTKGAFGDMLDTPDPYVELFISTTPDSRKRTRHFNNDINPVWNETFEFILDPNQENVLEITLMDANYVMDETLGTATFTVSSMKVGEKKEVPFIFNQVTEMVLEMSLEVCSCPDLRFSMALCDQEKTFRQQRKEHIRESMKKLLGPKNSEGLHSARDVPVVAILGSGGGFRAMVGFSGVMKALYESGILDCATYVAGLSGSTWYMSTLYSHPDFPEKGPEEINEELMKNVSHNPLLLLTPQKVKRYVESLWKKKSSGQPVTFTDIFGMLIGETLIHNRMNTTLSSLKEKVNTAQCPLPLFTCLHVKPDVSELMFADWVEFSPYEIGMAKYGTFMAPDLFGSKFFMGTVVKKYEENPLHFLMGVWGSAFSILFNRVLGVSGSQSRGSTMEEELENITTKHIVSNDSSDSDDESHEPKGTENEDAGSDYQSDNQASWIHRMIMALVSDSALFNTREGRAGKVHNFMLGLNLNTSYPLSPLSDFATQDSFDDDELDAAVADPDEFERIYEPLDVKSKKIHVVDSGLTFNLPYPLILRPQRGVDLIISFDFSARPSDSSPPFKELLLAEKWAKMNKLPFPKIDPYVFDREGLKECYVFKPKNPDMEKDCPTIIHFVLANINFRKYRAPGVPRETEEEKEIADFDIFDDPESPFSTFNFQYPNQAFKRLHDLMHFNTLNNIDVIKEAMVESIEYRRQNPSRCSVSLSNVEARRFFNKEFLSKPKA
Outline: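 Buffer was 100 mM HEPES pH 7.5 with 90 μM CaCl2, 2 mM DTT and 0.1 mg/ml BSA. Activity was read by modified Dole assay with inhibitor at 0.091 mole fraction, added from a 5 mM DMSO stock, and expressed as percent inhibition.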

[2] = test system: Phospholipase A2 group VI, Homo sapiens; assay: Inhibition of human calcium-independent group-6A iPLA2 using Triton-X-100/PAPC/arachidonyl-1-14C PAPC substrate mixed micelles at 0.091 mole_fraction by modified dole assay relative to control
[3] = target: T2, Phospholipase A2 group V (Homo sapiens) (UniProt P39877); assay: Inhibition of human calcium-independent group-5 sPLA2 using Triton-X-100/PAPC/arachidonyl-1-14C PAPC substrate mixed micelles at 0.091 mole_fraction by modified dole assay relative to control; settings: in the assay text read “group-5 sPLA2” for “calcium-independent group-5 sPLA2”
T2 sequence (whole entry): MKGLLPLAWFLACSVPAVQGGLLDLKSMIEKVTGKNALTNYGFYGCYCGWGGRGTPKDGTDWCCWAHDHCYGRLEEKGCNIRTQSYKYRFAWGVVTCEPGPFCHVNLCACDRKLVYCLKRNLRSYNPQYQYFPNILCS
Outline: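 Human GV sPLA2 activity was measured by modified Dole assay. Inhibitor was added from a 5 mM DMSO stock to give 0.091 mole fraction in substrate, and percent inhibition was recorded.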

[4] = target: T2, Phospholipase A2 group V (Homo sapiens); assay: Inhibition of human group-5 sPLA2 using Triton-X-100/PAPC/arachidonyl-1-14C PAPC substrate mixed micelles at 0.091 mole_fraction by modified dole assay relative to control
[5] = test system: Phospholipase A2 group VI, Homo sapiens; assay: Inhibition of human calcium-independent group-6A iPLA2 using Triton-X-100/PAPC/arachidonyl-1-14C PAPC substrate mixed micelles by modified dole assay
Homo sapiens = organism: Homo sapiens; assay: Selectivity ratio of XI50 for human group-4 cPLA2 to XI50 for human calcium-independent group-6A iPLA2
[6] = test system: Phospholipase A2 group VI, Homo sapiens; assay: Inhibition of human calcium-independent group-6A iPLA2 using substrate mixed micelles at 0.091 mole_fraction by modified dole assay relative to control

Compound	inhibition [1] [%]	inhibition [2] [%]	inhibition [3] [%]	inhibition [4] [%]	XI50 (mole fraction) [5]	Selectivity ratio (Homo sapiens)	XI50 (mole fraction) [6]
CCCC[C@H](NC(=O)C(=O)CCCCc1ccccc1)C(=O)NCC(=O)OC(C)(C)C	46.9	91.1	43.4				
CCCC[C@@H](COCC(=O)OC(C)(C)C)NC(=O)C(=O)CCCCc1ccccc1	82.3	76		57.5			
CCCC[C@H](NC(=O)C(=O)CCCCc1ccc(OC)cc1)C(=O)NCCCC(=O)OCc1ccccc1	47.9	78.3	27.7				
COc1ccc(CCCCC(=O)C(=O)N[C@@H](CC(C)C)C(=O)NCCCC(=O)OC(C)(C)C)cc1	58	92.8		< 25			
CCCC[C@H](NC(=O)C(=O)CCCCc1ccc(OC)cc1)C(=O)NCC(=O)NCC(=O)OC(C)(C)C	27.1	66.5		< 25			
CCCC[C@H](NC(=O)C(=O)CCCCc1ccc(OC)cc1)C(=O)OC(C)(C)C	85.7	60	60.6				
COc1ccc(CCCCC(=O)C(=O)N[C@@H](CC(C)C)C(=O)NCC(=O)OC(C)(C)C)cc1	51.6	> 95	40.8		0.024		
CCCC[C@@H](COCC(=O)O)NC(=O)C(=O)CCCCc1ccc(OC)cc1		< 25					
CCCC[C@@H](COCC(=O)OC(C)(C)C)NC(=O)C(=O)CCCCc1ccc(OC)cc1		93.6					
CCCC[C@H](NC(=O)C(=O)CCCCc1ccc(OC)cc1)C(=O)NCC(=O)OC(C)(C)C	40.2	> 95		45.3	0.012		
CCCC[C@H](NC(=O)C(=O)CCCCc1ccc(OC)cc1)C(=O)NCCCC(=O)OC(C)(C)C	52.6	> 95	44.8		0.007	13	
CCCC[C@H](NC(=O)C(=O)CCCCc1ccc(OC)cc1)C(=O)NCC(=O)OCc1ccccc1	52.3	> 95		< 25	0.026		
CCCCC/C=C\C/C=C\C/C=C\C/C=C\CCCC(=O)C(F)(F)F							0.028
CCCC[C@H](NC(=O)C(=O)CCCCc1ccc2ccccc2c1)C(=O)NCC(=O)O	43.1	< 25		< 25			
CC[C@H](C)[C@H](NC(=O)C(=O)CCCCc1ccc(OC)cc1)C(=O)NCC(=O)OC(C)(C)C	57.3	81.8	48.2				
CCCC[C@@H](NC(=O)C(=O)CCCCc1ccc(OC)cc1)C(=O)NCC(=O)OC(C)(C)C	68	> 95	39.3		0.04		
CCCC[C@H](NC(=O)C(=O)CCCCc1ccccc1)C(=O)NCC(=O)O	< 25	< 25		< 25			
CCCC[C@H](NC(=O)C(=O)CCCCc1ccc(OC)cc1)C(=O)NCCC(=O)OC(C)(C)C	37.8	83.1		32.5			
CCCC[C@H](NC(=O)C(=O)CCCCc1ccc2ccccc2c1)C(=O)NCC(=O)OC(C)(C)C	57.5	89.1	44.8				
CCCC[C@H](NC(=O)C(=O)CCCCc1ccc2ccccc2c1)C(=O)NCC(=O)OCC	70.5	77.1		54.4			
CCCC[C@H](NC(=O)C(=O)CCCCc1ccc(OC)cc1)C(=O)NCCCCC(=O)OC(C)(C)C	64.5	90.1		56.3			
COc1ccc(CCCCC(=O)C(=O)N[C@H](C(=O)NCC(=O)OC(C)(C)C)C(C)C)cc1	35.4	85.7	47.1				
CCCC[C@@H](COCC(=O)OC(C)(C)C)NC(=O)C(=O)CCCCc1ccc2ccccc2c1	85.5	88.4	63.9				
CCCC[C@H](NC(=O)C(=O)CCCCc1ccc(OC)cc1)C(N)=O	29.3	66.2	31.1				
CCCC[C@H](NC(=O)C(=O)CCCCc1ccc(OC)cc1)C(=O)N[C@@H](C)C(=O)OC(C)(C)C	57.4	87.5	46.6				
CCCC[C@@H](COCC(=O)OCC)NC(=O)C(=O)CCCCc1ccc(OC)cc1		75.2					
CCCC[C@H](NC(=O)C(=O)CCCCc1ccc(OC)cc1)C(=O)N[C@H](C)C(=O)OC(C)(C)C	73.4	87.1	49.9				
